Legend:
Rattus norvegicus [1] = assay: Evaluated for the effects on the gastric emptying rates of phenol red semisolid meal through the stomach in rats, at a dose of 2.0 mg/Kg administered perorally.; assay type: functional
In short: (§1)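 Mice or rats fasted 18 h. Compound suspended in 0.5% tragacanth given orally 60 min before a gavaged meal of 0.05% phenol red in 1.5% aqueous methylcellulose (0.2 mL/mouse, 1.5 mL/rat). Animals killed 15 min later; phenol red left in stomach measured (Scarpignato method). Emptying expressed as % enhancement over tragacanth-control mean; Duncan's multiple range test.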

[2] = tested on: dopamine D2 receptor (Canis familiaris); assay: Evaluated for the dopamine D2 receptor antagonistic activity (antagonism of apomorphine-induced emesis in dogs) at a dose of 3.0 mg/kg administered perorally; details: Canis lupus familiaris
Rattus norvegicus [3] = assay: Evaluated for the effects on the gastric emptying rates of resin pellets solid meal through the stomach in rats, at a dose of 5.0 mg/kg administered perorally; assay type: functional; details: route oral
In short: (§2)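 Rats fasted 18 h. Compound suspended in 0.5% tragacanth given orally 30 min before 40 resin pellets (Amberlite IRA-93, 1-mm) are delivered into the stomach by tube. Animals killed 1 h later and pellets remaining in the stomach counted (Jacoby method). Result given as % enhancement over tragacanth-control mean; Duncan's multiple range test.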

Rattus norvegicus [4] = assay: Evaluated for the effects on the gastric emptying rates of phenol red semisolid meal through the stomach in rats, at a dose of 0.5 mg/kg administered perorally; assay type: functional; details: route oral; in short: as §1
Rattus norvegicus [5] = assay: Evaluated for the effects on the gastric emptying rates of phenol red semisolid meal through the stomach in rats, at a dose of 2.0 mg/kg administered perorally; assay type: functional; details: route oral; in short: as §1
Mus musculus [6] = assay: Evaluated for the effects on the gastric emptying rates of phenol red semisolid meal through the stomach in mouse, at a dose of 2 mg/kg administered perorally; assay type: functional; details: route oral; in short: as §1
Rattus norvegicus [7] = assay: Evaluated for the effects on the gastric emptying rates of phenol red semisolid meal through the stomach in rats, at a dose of 5.0 mg/kg administered perorally; assay type: functional; details: route oral; in short: as §1
Rattus norvegicus [8] = assay: Evaluated for the effects on the gastric emptying rates of resin pellets solid meal through the stomach in rats, at a dose of 2.0 mg/kg administered perorally; assay type: functional; details: route oral; in short: as §2
Mus musculus [9] = assay: Evaluated for the effects on the gastric emptying rates of phenol red semisolid meal through the stomach in mouse, at a dose of 1 mg/kg administered perorally; assay type: functional; details: route oral; in short: as §1
[10] = biological target: D(2) dopamine receptor (Canis lupus familiaris) (UniProt Q9GJU1); assay: Evaluated for the dopamine D2 receptor antagonistic activity (antagonism of the apomorphine-induced emesis in dogs) at a dose of 3.0 mg/kg administered perorally (po).; assay type: functional, organism-based; parameters: dose 3 mg/kg
In short: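 Male beagle dogs (10-16 kg), groups of three to six, pretreated with test compound; 2 h later apomorphine hydrochloride 0.3 mg/kg s.c.; emetic episodes counted over 1 h. Modified Janssen method.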

Rattus norvegicus [11] = assay: Evaluated for the effects on the gastric emptying rates of phenol red semisolid meal through the stomach in rats, at a dose of 10.0 mg/kg administered perorally; assay type: functional; details: route oral; in short: as §1
Mus musculus [12] = assay: Evaluated for the effects on the gastric emptying rates of phenol red semisolid meal through the stomach in mouse, at a dose of 5 mg/kg administered perorally; assay type: functional; details: route oral; in short: as §1
Mus musculus [13] = assay: Evaluated for the effects on the gastric emptying rates of phenol red semisolid meal through the stomach in mouse, at a dose of 0.5 mg/kg administered perorally; assay type: functional; details: route oral; in short: as §1
Rattus norvegicus [14] = assay: Evaluated for the effects on the gastric emptying rates of resin pellets solid meal through the stomach in rats, at a dose of 5.0 mg/Kg administered perorally; assay type: functional; in short: as §2
Rattus norvegicus [15] = assay: Evaluated for the effects on the gastric emptying rates of phenol red semisolid meal through the stomach in rats, at a dose of 0.5 mg/Kg administered perorally; assay type: functional; in short: as §1
Mus musculus [16] = assay: Evaluated for the effects on the gastric emptying rates of phenol red semisolid meal through the stomach in mouse, at a dose of 2 mg/Kg administered perorally; assay type: functional; in short: as §1
Rattus norvegicus [17] = assay: Evaluated for the effects on the gastric emptying rates of resin pellets solid meal through the stomach in rats, at a dose of 10 mg/Kg administered perorally; assay type: functional; in short: as §2
Rattus norvegicus [18] = assay: Evaluated for the effects on the gastric emptying rates of phenol red semisolid meal through the stomach in rats, at a dose of 10.0 mg/Kg administered perorally; assay type: functional; in short: as §1
Rattus norvegicus [19] = assay: Evaluated for the effects on the gastric emptying rates of resin pellets solid meal through the stomach in rats, at a dose of 2.0 mg/Kg administered perorally; assay type: functional; in short: as §2
Mus musculus [20] = assay: Evaluated for the effects on the gastric emptying rates of phenol red semisolid meal through the stomach in mouse, at a dose of 5 mg/Kg administered perorally; assay type: functional; in short: as §1
Rattus norvegicus [21] = assay: Evaluated for the effects on the gastric emptying rates of phenol red semisolid meal through the stomach in rats, at a dose of 5.0 mg/Kg administered perorally; assay type: functional; in short: as §1
Mus musculus [22] = assay: Evaluated for the effects on the gastric emptying rates of phenol red semisolid meal through the stomach in mouse, at a dose of 1 mg/Kg administered perorally; assay type: functional; in short: as §1
Mus musculus [23] = assay: Evaluated for the effects on the gastric emptying rates of phenol red semisolid meal through the stomach in mouse, at a dose of 0.5 mg/Kg administered perorally; assay type: functional; in short: as §1
Mus musculus [24] = assay: Evaluated for the effects on the gastric emptying rates of phenol red semisolid meal through the stomach in mouse, at a dose of 2 mg/kg administered perorally (po); (p<0.01); assay type: functional; in short: as §1
[25] = biological target: D(2) dopamine receptor (Canis lupus familiaris) (UniProt Q9GJU1); details: 3.0 mg/kg
Rattus norvegicus [26] = assay: Evaluated for the effects on the gastric emptying rates of resin pellets solid meal through the stomach in rats, at a dose of 10 mg/kg administered perorally; assay type: functional; details: route oral; in short: as §2

Chain of D(2) dopamine receptor (Canis lupus familiaris) (Q9GJU1 whole entry): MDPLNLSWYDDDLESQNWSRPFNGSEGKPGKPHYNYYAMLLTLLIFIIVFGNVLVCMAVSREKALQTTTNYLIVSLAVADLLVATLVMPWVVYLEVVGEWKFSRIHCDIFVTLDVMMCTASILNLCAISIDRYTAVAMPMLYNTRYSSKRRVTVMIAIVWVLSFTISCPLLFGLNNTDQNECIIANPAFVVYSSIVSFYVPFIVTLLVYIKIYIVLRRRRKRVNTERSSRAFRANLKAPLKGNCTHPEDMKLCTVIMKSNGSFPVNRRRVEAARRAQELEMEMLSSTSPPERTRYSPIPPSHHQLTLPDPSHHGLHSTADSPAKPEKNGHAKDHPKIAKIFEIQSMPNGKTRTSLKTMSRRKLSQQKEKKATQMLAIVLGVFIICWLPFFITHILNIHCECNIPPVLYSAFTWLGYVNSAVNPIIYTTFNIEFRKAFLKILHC

COc1cc(N)c(Cl)cc1C(=O)NCCCC1CN(Cc2ccccc2)CCO1.O=C(O)C(=O)O (stereo not drawn)
GE (Rattus norvegicus [1]): 23%

CCOc1cc(N)c(Cl)cc1C(=O)NCCC1CN(Cc2ccccc2)CCO1 (stereo not drawn)
GE (Rattus norvegicus [1]): 45%

CCOc1cc(N(C)C)c(Cl)cc1C(=O)NCC1CN(Cc2ccccc2)CCO1.O=C(O)C(=O)O (stereo not drawn)
GE (Rattus norvegicus [1]): 51%

COc1ccccc1C(=O)NCC1CN(Cc2ccccc2)CCO1.O=C(O)/C=C/C(=O)O (stereo not drawn)
GE (Rattus norvegicus [1]): 17%

CNc1cc(OC)c(C(=O)NCC2CN(Cc3ccccc3)CCO2)cc1Cl.O=C(O)/C=C/C(=O)O (stereo not drawn)
GE (Rattus norvegicus [1]): 14%

COc1cc(N)c(Cl)cc1C(=O)OCC1CN(Cc2ccccc2)CCO1 (stereo not drawn)
GE (Rattus norvegicus [1]): 17%

COc1cc(Cl)c(N)cc1C(=O)NCC1CN(Cc2ccccc2)CCO1 (stereo not drawn)
GE (Rattus norvegicus [1]): 10%

COc1cc(N)c(Cl)cc1C(=O)NCC1CN(Cc2ccccc2)CCO1.Cl (stereo not drawn)
GE (Rattus norvegicus [1]): 39%

CN(C)c1cc(O)c(C(=O)NCC2CN(Cc3ccccc3)CCO2)cc1Cl.O=C(O)C(=O)O (stereo not drawn)
GE (Rattus norvegicus [1]): 27%

CN(C)c1c(Cl)cc(C(=O)NCC2CN(Cc3ccccc3)CCO2)c(O)c1Cl.O=C(O)C(=O)O (stereo not drawn)
GE (Rattus norvegicus [1]): 14%

COc1cc(N)c(Cl)cc1C(=O)NCC1CN(Cc2ccccc2)CCO1 (stereo not drawn) [listing 1 of 2 here]
inhibition [2]: 4%

CCOc1cc(N)c(Cl)cc1C(=O)NCCCC1CN(Cc2ccccc2)CCO1 (stereo not drawn)
GE (Rattus norvegicus [1]): 18%

COc1cc(N)c(Cl)cc1C(=O)N(C)CC1CN(Cc2ccccc2)CCO1.O=C(O)/C=C/C(=O)O (stereo not drawn)
GE (Rattus norvegicus [1]): 15%

COc1cc(N)c([N+](=O)[O-])cc1C(=O)NCC1CN(Cc2ccccc2)CCO1.O (stereo not drawn)
GE (Rattus norvegicus [1]): 14%

COc1cc(Cl)ccc1C(=O)NCC1CN(Cc2ccccc2)CCO1.Cl (stereo not drawn)
GE (Rattus norvegicus [1]): 23%

COc1ccc(S(N)(=O)=O)cc1C(=O)NCC1CN(Cc2ccccc2)CCO1 (stereo not drawn)
GE (Rattus norvegicus [1]): 24%

COc1cc(N(C)C)c(Cl)cc1C(=O)NCC1CN(Cc2ccccc2)CCO1.O=C(O)/C=C/C(=O)O (stereo not drawn)
GE (Rattus norvegicus [3]): 5%
GE (Rattus norvegicus [4]): 27%
GE (Rattus norvegicus [5]): 52%
GE (Mus musculus [6]): 43%
GE (Rattus norvegicus [7]): 47%
GE (Rattus norvegicus [8]): 15%
GE (Mus musculus [9]): 33%
inhibition [10]: 0%
GE (Rattus norvegicus [11]): 49%
GE (Mus musculus [12]): 43%
GE (Mus musculus [13]): 7%

COc1cc(N)c(Br)cc1C(=O)NCC1CN(Cc2ccccc2)CCO1 (stereo not drawn)
GE (Rattus norvegicus [1]): 10%

COc1cc(N)c(Cl)cc1C(=O)NCCC1CN(Cc2ccccc2)CCO1.O=C(O)/C=C/C(=O)O (stereo not drawn)
GE (Rattus norvegicus [1]): 35%

CCN(CC)c1cc(OC)c(C(=O)NCC2CN(Cc3ccccc3)CCO2)cc1Cl.O=C(O)C(=O)O (stereo not drawn)
GE (Rattus norvegicus [1]): 21%

COc1cc(N)ccc1C(=O)NCC1CN(Cc2ccccc2)CCO1 (stereo not drawn)
GE (Rattus norvegicus [1]): 11%

O=C(NCC1CN(Cc2ccccc2)CCO1)c1c(F)c(F)c(F)c(F)c1F.O=C(O)C(=O)O (stereo not drawn)
GE (Rattus norvegicus [1]): 9%

CCSc1ccc(S(N)(=O)=O)cc1C(=O)NCC1CN(Cc2ccccc2)CCO1 (stereo not drawn)
GE (Rattus norvegicus [1]): 27%

COc1ccc(Cl)cc1C(=O)NCC1CN(Cc2ccccc2)CCO1.Cl (stereo not drawn)
GE (Rattus norvegicus [1]): 19%

COc1cc(N)c(Cl)cc1C(=O)NCC1CN(Cc2ccccc2)CCO1 (stereo not drawn) [listing 2 of 2 here]
GE (Rattus norvegicus [14]): 70%
GE (Rattus norvegicus [15]): 18%
GE (Rattus norvegicus [1]): 26%
GE (Mus musculus [16]): 46%
GE (Rattus norvegicus [17]): 78%
GE (Rattus norvegicus [18]): 52%
GE (Rattus norvegicus [19]): 49%
GE (Mus musculus [20]): 68%
GE (Rattus norvegicus [21]): 35%
GE (Mus musculus [22]): 49%
GE (Mus musculus [23]): 50%

COc1cc(NC(C)=O)ccc1C(=O)NCC1CN(Cc2ccccc2)CCO1.O (stereo not drawn)
GE (Rattus norvegicus [1]): 24%

NS(=O)(=O)c1ccc(Cl)c(C(=O)NCC2CN(Cc3ccccc3)CCO2)c1 (stereo not drawn)
GE (Rattus norvegicus [1]): 18%

Nc1cc(O)c(C(=O)NCC2CN(Cc3ccccc3)CCO2)cc1Cl.O (stereo not drawn)
GE (Rattus norvegicus [1]): 36%

COc1cc(C(=O)NCC2CN(Cc3ccccc3)CCO2)cc(OC)c1OC.O=C(O)C(=O)O (stereo not drawn)
GE (Rattus norvegicus [1]): 11%

COc1cc(N)c(Cl)cc1C(=O)NC1CCN(CCCOc2ccc(F)cc2)CC1OC (stereo not drawn) [CISAPRIDE]
GE (Rattus norvegicus [4]): 14%
GE (Rattus norvegicus [5]): 47%
GE (Mus musculus [6]): 36%
GE (Rattus norvegicus [7]): 50%
GE (Mus musculus [9]): 29%
GE (Rattus norvegicus [11]): 43%
GE (Mus musculus [12]): 38%
GE (Mus musculus [13]): 24%

CC(=O)Nc1cc(O)c(C(=O)NCC2CN(Cc3ccccc3)CCO2)cc1Cl (stereo not drawn)
GE (Rattus norvegicus [1]): 11%

O=C(NCC1CN(Cc2ccccc2)CCO1)c1cccc2c1OCO2.O=C(O)/C=C/C(=O)O (stereo not drawn)
GE (Rattus norvegicus [1]): 30%

O=C(NCC1CN(Cc2ccccc2)CCO1)c1ccc2c(c1)OCO2.O=C(O)/C=C/C(=O)O (stereo not drawn)
GE (Rattus norvegicus [1]): 34%

CCOc1cc(N)c(Cl)cc1C(=O)NCC1CN(Cc2ccccc2)CCO1.O (stereo not drawn)
GE (Mus musculus [24]): 52%
GE (Rattus norvegicus [3]): 76%
GE (Rattus norvegicus [4]): 34%
GE (Rattus norvegicus [5]): 54%
GE (Rattus norvegicus [7]): 56%
GE (Rattus norvegicus [8]): 58%
GE (Mus musculus [9]): 23%
inhibition [10]: 5%
GE (Rattus norvegicus [11]): 49%
GE (Mus musculus [12]): 38%
GE (Mus musculus [13]): 35%

Nc1ccc(C(=O)NCC2CN(Cc3ccccc3)CCO2)cc1Cl.O=C(O)C(=O)O (stereo not drawn)
GE (Rattus norvegicus [1]): 30%

CCN(CC)CCNC(=O)c1cc(Cl)c(N)cc1OC [METOCLOPRAMIDE]
GE (Rattus norvegicus [3]): 23%
GE (Rattus norvegicus [5]): 21%
GE (Mus musculus [6]): 20%
GE (Rattus norvegicus [7]): 26%
GE (Mus musculus [9]): -10%
GE (Rattus norvegicus [11]): 31%
inhibition [25]: 100%
GE (Rattus norvegicus [26]): 43%
GE (Mus musculus [12]): 28%

CCOc1ccc(S(N)(=O)=O)cc1C(=O)NCC1CN(Cc2ccccc2)CCO1 (stereo not drawn)
GE (Rattus norvegicus [1]): 19%

COc1c(Cl)cc(Cl)c(OC)c1C(=O)NCC1CN(Cc2ccccc2)CCO1 (stereo not drawn)
GE (Rattus norvegicus [1]): 4%

Source: ChEMBL document CHEMBL1124766, “Novel benzamides as selective and potent gastric prokinetic agents. 1. Synthesis and structure-activity relationships of N-[(2-morpholinyl)alkyl]benzamides” (1990)
